Data taken from ChEMBL document CHEMBL2021813, “Semisynthetic neoclerodanes as kappa opioid receptor probes” (Bioorg Med Chem, 2012).

What was measured:
[1] = biological target: T1, Mu-type opioid receptor (Homo sapiens, UniProt P35372); assay: Displacement of [3H]DAMGO from human recombinant mu opioid receptor expressed in CHO cells after 2 hrs by liquid scintillation counting; type: cell-based
Summary of the method: (§1)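 Membranes from CHO cells stably transfected with human DOP, MOP or KOP receptor, in 50 mM Tris-HCl pH 7.4 with a protease inhibitor cocktail. The ~2 nM [3H]radioligand was displaced by 10 drug concentrations, in triplicate, for 2 hr at 25 °C, then filtered over GF/B. Nonspecific binding was set by 20 μM levallorphan (DADLE, DAMGO) or 1 μM (−)-U69,593 (U69,593). Ki (±SD) came from full curves, n=3.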

[2] = biological target: T1, Mu-type opioid receptor; assay: Displacement of [3H]DAMGO from human recombinant mu opioid receptor expressed in CHO cells at 10 uM after 2 hrs by liquid scintillation counting; type: cell-based
Summary of the method: (§2)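 Radioligand (~2 nM) competition on human opioid receptor CHO membranes in Tris-HCl pH 7.4, 2 hr at 25 °C, with GF/B filtration and scintillation counting. Results are percent of control produced by a single test drug concentration, 1 μM or 10 μM as the line states. Nonspecific binding was set by 20 μM levallorphan (DADLE, DAMGO) or 1 μM (−)-U69,593 (U69,593).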

[3] = biological target: T2, Delta-type opioid receptor (Homo sapiens, UniProt P41143); assay: Displacement of [3H]DADLE from human recombinant delta opioid receptor expressed in CHO cells after 2 hrs by liquid scintillation counting; type: cell-based; summary of the method: as §1
T2 sequence (P41143 whole entry): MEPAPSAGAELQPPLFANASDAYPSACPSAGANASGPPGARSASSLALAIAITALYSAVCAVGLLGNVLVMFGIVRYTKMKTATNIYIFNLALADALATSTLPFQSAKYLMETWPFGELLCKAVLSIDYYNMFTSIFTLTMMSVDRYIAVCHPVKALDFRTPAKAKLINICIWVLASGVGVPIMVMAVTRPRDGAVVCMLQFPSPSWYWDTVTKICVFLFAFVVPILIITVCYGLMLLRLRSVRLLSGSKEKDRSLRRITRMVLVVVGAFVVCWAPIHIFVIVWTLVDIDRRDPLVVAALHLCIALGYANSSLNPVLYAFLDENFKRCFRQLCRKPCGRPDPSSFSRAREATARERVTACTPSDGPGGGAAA

[4] = biological target: T2, Delta-type opioid receptor; assay: Displacement of [3H]DADLE from human recombinant delta opioid receptor expressed in CHO cells at 1 uM after 2 hrs by liquid scintillation counting; type: cell-based; summary of the method: as §2
[5] = biological target: T3, Kappa-type opioid receptor (Homo sapiens, UniProt P41145); assay: Displacement of [3H]U69593 from human recombinant kappa opioid receptor expressed in CHO cells after 2 hrs by liquid scintillation counting; type: cell-based; summary of the method: as §1
T3 sequence (P41145 whole entry): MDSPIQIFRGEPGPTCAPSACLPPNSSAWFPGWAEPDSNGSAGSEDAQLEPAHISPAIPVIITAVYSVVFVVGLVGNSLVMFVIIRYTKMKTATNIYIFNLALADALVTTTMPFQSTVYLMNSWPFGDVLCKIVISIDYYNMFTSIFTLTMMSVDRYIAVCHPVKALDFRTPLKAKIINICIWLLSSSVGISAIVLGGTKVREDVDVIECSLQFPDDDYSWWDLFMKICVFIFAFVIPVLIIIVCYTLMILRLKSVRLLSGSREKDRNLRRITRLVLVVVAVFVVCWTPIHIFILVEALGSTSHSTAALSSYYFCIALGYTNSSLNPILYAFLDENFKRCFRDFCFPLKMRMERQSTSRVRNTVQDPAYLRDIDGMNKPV

[6] = biological target: T3, Kappa-type opioid receptor; assay: Agonist activity at human recombinant kappa opioid receptor expressed in CHO cells assessed as [35S]GTP-gamma-S binding after 3 hrs by liquid scintillation counting; type: functional, cell-based
Summary of the method: (§3)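 hKOP-CHO membranes (50 μg protein) were incubated with 50 pM [35S]GTP-γ-S and 40 μM GDP. Final buffer was 50 mM Tris-HCl pH 7.4, 100 mM NaCl, 10 mM MgCl2, 1 mM EDTA, 1 mM DTT and 0.1% BSA. Incubation ran 3 hr at 25 °C. Nonspecific binding was set with 40 μM GTP-γ-S. Bound label was separated by vacuum filtration through GF/B and counted.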

[7] = biological target: T2, Delta-type opioid receptor; assay: Displacement of [3H]DADLE from human recombinant delta opioid receptor expressed in CHO cells at 10 uM after 2 hrs by liquid scintillation counting; type: cell-based; summary of the method: as §2
[8] = biological target: T3, Kappa-type opioid receptor; assay: Agonist activity at human recombinant kappa opioid receptor expressed in CHO cells assessed as [35S]GTP-gamma-S binding after 3 hrs by liquid scintillation counting relative to (-)U50488; type: functional, cell-based; summary of the method: as §3
[9] = Chemical solubility of the compound in THF; type: physicochemical
[10] = Chemical solubility of the compound in 50 mM Tris-HCl at pH 7.4; type: physicochemical; settings: buffer
[11] = test system: Rhesus monkey; assay: In vivo binding affinity to kappa opioid receptor in iv dosed rhesus monkey assessed as rightward shift in serum prolactin level administered every 20 mins measured every 15 mins by immunoradiometric analysis; type: functional; settings: Macaca mulatta
Summary of the method: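 Chair-trained male rhesus monkeys received i.v. cumulative doses rising in 0.5 log steps every 20 min. Blood was sampled 15 min after each dose, after two baseline samples at −10 and −5 min. Serum prolactin was expressed as change from each subject's pre-injection baseline, as mean ±SEM. ED50 came from linear regression of mean dose-effect points spanning the ED50.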

[12] = biological target: T3, Kappa-type opioid receptor; assay: Displacement of [3H]U69593 from human recombinant kappa opioid receptor expressed in CHO cells at 10 uM after 2 hrs by liquid scintillation counting; type: cell-based; summary of the method: as §2
[13] = biological target: T1, Mu-type opioid receptor; assay: Displacement of [3H]DAMGO from human recombinant mu opioid receptor expressed in CHO cells at 1 uM after 2 hrs by liquid scintillation counting; type: cell-based; summary of the method: as §2

T1 sequence (P35372 whole entry): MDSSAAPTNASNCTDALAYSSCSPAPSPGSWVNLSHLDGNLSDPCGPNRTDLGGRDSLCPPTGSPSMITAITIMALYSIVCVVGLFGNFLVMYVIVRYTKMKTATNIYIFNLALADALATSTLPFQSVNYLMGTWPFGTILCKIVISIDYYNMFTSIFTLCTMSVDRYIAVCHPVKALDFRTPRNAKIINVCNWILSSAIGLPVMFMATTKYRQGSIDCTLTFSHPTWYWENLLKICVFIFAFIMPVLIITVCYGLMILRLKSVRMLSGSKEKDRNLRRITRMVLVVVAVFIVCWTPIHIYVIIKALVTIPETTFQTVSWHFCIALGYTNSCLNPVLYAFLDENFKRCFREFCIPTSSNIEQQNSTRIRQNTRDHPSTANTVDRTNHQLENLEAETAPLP

SMILES | Ki [1] [µM] | Activity [2] [%] | Ki [3] [µM] | Ki [5] [µM] | Activity [7] [%] | also measured
COC(=O)[C@@H]1C[C@H](OC(C)=O)C(=O)[C@H]2[C@@]1(C)CC[C@H]1C(=O)O[C@H](C(=O)c3ccc(OC)cc3)C[C@]21C | > 10 | 74 | > 10 | > 10 |  | Activity [4]: 81%
COC(=O)[C@@H]1C[C@H](OC(C)=O)C(=O)[C@H]2[C@@]1(C)CC[C@H]1C(=O)O[C@H](C(=O)c3ccco3)C[C@]21C | 9.8 |  | > 10 | 0.08 | 91 | EC50 [6]: 2.13 µM; Emax [8]: 92%
COC(=O)[C@@H]1C[C@H](OC(C)=O)C(=O)[C@H]2[C@@]1(C)CC[C@H]1C(=O)O[C@H](C=O)C[C@]21C |  |  |  |  |  | solubility [9]: Insoluble
COC(=O)[C@@H]1C[C@H](OC(C)=O)C(=O)[C@H]2[C@@]1(C)CC[C@H]1C(=O)O[C@H](C(=O)c3cccc(OC(F)(F)F)c3)C[C@]21C | 4.8 |  | > 1 | > 10 |  | Activity [4]: 37%
C/C=C\C(=O)[C@@H]1C[C@]2(C)[C@H]3C(=O)[C@@H](OC(C)=O)C[C@@H](C(=O)OC)[C@]3(C)CC[C@H]2C(=O)O1 | > 1.7 |  | > 5 | 0.32 |  | 
COC(=O)[C@@H]1C[C@H](OC(C)=O)C(=O)[C@H]2[C@@]1(C)CC[C@H]1C(=O)O[C@H](C(=O)c3ccsc3)C[C@]21C | 2.53 |  | > 10 | 0.031 | 88 | EC50 [6]: 0.62 µM; Emax [8]: 88%
COC(=O)[C@@H]1C[C@H](OC(C)=O)C(=O)[C@H]2[C@@]1(C)CC[C@H]1C(=O)O[C@H](C(=O)c3ccoc3)C[C@]21C | > 10 | 66 | > 10 | 0.15 | 95 | 
COC(=O)[C@@H]1C[C@H](OC(C)=O)C(=O)[C@H]2[C@@]1(C)CC[C@H]1C(=O)O[C@H](/C=C\c3ccoc3)C[C@]21C |  |  |  |  | 94 | Emax [8]: 105%; solubility [10]: Insoluble
COC(=O)[C@@H]1C[C@H](OC(C)=O)C(=O)[C@H]2[C@@]1(C)CC[C@H]1C(=O)O[C@@H](c3ccoc3)C[C@]21C [12-EPI-SALVINORIN A] |  | 72 |  |  | 74 | ED50 [11]: 0.038 mg/kg
COC(=O)[C@@H]1C[C@H](OC(C)=O)C(=O)[C@H]2[C@@]1(C)CC[C@H]1C(=O)O[C@H](C(=O)c3cccc(OC)c3)C[C@]21C | 3.09 |  | > 10 | 0.29 |  | Activity [4]: 77%
COC(=O)[C@@H]1C[C@H](OC(C)=O)C(=O)[C@H]2[C@@]1(C)CC[C@H]1C(=O)O[C@H](c3ccoc3)C[C@]21C [SALVINORIN A] |  |  |  |  |  | ED50 [11]: 0.0037 mg/kg
COC(=O)[C@@H]1C[C@H](OC(C)=O)C(=O)[C@H]2[C@@]1(C)CC[C@H]1C(=O)O[C@H](C(=O)c3cc4ccccc4o3)C[C@]21C | > 10 | 100 | > 10 | > 10 | 91 | Activity [12]: 92%
COC(=O)[C@@H]1C[C@H](OC(C)=O)C(=O)[C@H]2[C@@]1(C)CC[C@H]1C(=O)O[C@H](C(=O)c3cccc(O)c3)C[C@]21C | > 1 |  | > 10 | 0.11 | 80 | Activity [13]: 55%
